Test results published in ChEMBL document CHEMBL1275272, “Synthesis, characterization and antimicrobial activity of some disubstituted 1,3,4-oxadiazoles carrying 2-(aryloxymethyl)phenyl moiety” (2010).
≈ marks a conversion by molar mass, not a printed value.

Experiments:
Format in all cases: functional
[1] = system: Staphylococcus aureus; assay: Antibacterial activity against Staphylococcus aureus after 16 to 18 hrs by serial dilution method; conditions: for MIC: Staphylococcus aureus
Procedure, shortened: (§1)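 The test compound was dissolved in DMF and serially diluted. A standard drop of the prepared microbial culture was added to each dilution, and tubes were incubated at 37 °C for 16–18 h. MIC was taken as the highest dilution that stayed clear with no visible turbidity.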

[2] = system: Escherichia coli; assay: Antibacterial activity against Escherichia coli after 16 to 18 hrs by serial dilution method; conditions: for MIC: Escherichia coli; procedure, shortened: as §1
[3] = system: Talaromyces marneffei; assay: Antifungal activity against Penicillium marneffei after 16 to 18 hrs by serial dilution method; conditions: for MIC: Talaromyces marneffei; procedure, shortened: as §1
[4] = system: Klebsiella pneumoniae; assay: Antibacterial activity against Klebsiella pneumoniae after 16 to 18 hrs by serial dilution method; conditions: for MIC: Klebsiella pneumoniae
[5] = system: Trichophyton mentagrophytes; assay: Antifungal activity against Trichophyton mentagrophytes after 16 to 18 hrs by serial dilution method; conditions: for MIC: Trichophyton mentagrophytes
[6] = system: Pseudomonas aeruginosa; assay: Antibacterial activity against Pseudomonas aeruginosa after 16 to 18 hrs by serial dilution method; conditions: for MIC: Pseudomonas aeruginosa; procedure, shortened: as §1
[7] = system: Aspergillus fumigatus; assay: Antifungal activity against Aspergillus fumigatus after 16 to 18 hrs by serial dilution method; conditions: for MIC: Aspergillus fumigatus
[8] = system: Aspergillus flavus; assay: Antifungal activity against Aspergillus flavus after 16 to 18 hrs by serial dilution method; conditions: for MIC: Aspergillus flavus; procedure, shortened: as §1

SMILES | inhibition zone (IZ) [1] [mm] | MIC [1] [µg/mL] | inhibition zone (IZ) [2] [mm] | MIC [2] [µg/mL] | inhibition zone (IZ) [3] [mm] | MIC [3] [µg/mL] | inhibition zone (IZ) [4] [mm] | MIC [4] [µg/mL] | inhibition zone (IZ) [5] [mm] | MIC [5] [µg/mL] | inhibition zone (IZ) [6] [mm] | MIC [6] [µg/mL] | inhibition zone (IZ) [7] [mm] | MIC [7] [µg/mL] | inhibition zone (IZ) [8] [mm] | MIC [8] [µg/mL]
Cc1ccc(OCc2ccccc2-c2nnc(-c3cccc4ncccc34)o2)cc1 | <10 | 25 (≈ 63.5 µM) | <10 | 25 (≈ 63.5 µM) | <10 | 25 (≈ 63.5 µM) | <10 | 25 (≈ 63.5 µM) | <10 | 25 (≈ 63.5 µM) | <10 | 25 (≈ 63.5 µM) | <10 | 25 (≈ 63.5 µM) | <10 | 25 (≈ 63.5 µM)
Cc1ccccc1OCc1ccccc1-c1nnc(-c2ccccc2F)o1 | 16 | 6.25 (≈ 17.3 µM) | 16 | 6.25 (≈ 17.3 µM) | 16 | 6.25 (≈ 17.3 µM) | 16 | 6.25 (≈ 17.3 µM) | 16 | 6.25 (≈ 17.3 µM) | 16 | 6.25 (≈ 17.3 µM) | 16 | 6.25 (≈ 17.3 µM) | 16 | 6.25 (≈ 17.3 µM)
Cc1cccc(OCc2ccccc2-c2nn(CN3CCOCC3)c(=S)o2)c1 | 11 | 12.5 (≈ 31.4 µM) | 11 | 12.5 (≈ 31.4 µM) | 11 | 12.5 (≈ 31.4 µM) | 11 | 12.5 (≈ 31.4 µM) | 11 | 12.5 (≈ 31.4 µM) | 11 | 12.5 (≈ 31.4 µM) | 11 | 12.5 (≈ 31.4 µM) | 11 | 12.5 (≈ 31.4 µM)
Cc1ccc(OCc2ccccc2-c2nnc(-c3cccc(Br)c3)o2)cc1 | <10 | 25 (≈ 59.3 µM) | <10 | 25 (≈ 59.3 µM) | <10 | 25 (≈ 59.3 µM) | <10 | 25 (≈ 59.3 µM) | <10 | 25 (≈ 59.3 µM) | <10 | 25 (≈ 59.3 µM) | <10 | 25 (≈ 59.3 µM) | <10 | 25 (≈ 59.3 µM)
Cc1cccc(OCc2ccccc2-c2nnc(SCc3ccccc3)o2)c1 | <10 | 25 (≈ 64.4 µM) | <10 | 25 (≈ 64.4 µM) | <10 | 25 (≈ 64.4 µM) | <10 | 25 (≈ 64.4 µM) | <10 | 25 (≈ 64.4 µM) | <10 | 25 (≈ 64.4 µM) | <10 | 25 (≈ 64.4 µM) | <10 | 25 (≈ 64.4 µM)
Cc1ccc(OCc2ccccc2-c2nnc(SCc3ccccc3)o2)cc1 | <10 | 25 (≈ 64.4 µM) | <10 | 25 (≈ 64.4 µM) | <10 | 25 (≈ 64.4 µM) | <10 | 25 (≈ 64.4 µM) | <10 | 25 (≈ 64.4 µM) | <10 | 25 (≈ 64.4 µM) | <10 | 25 (≈ 64.4 µM) | <10 | 25 (≈ 64.4 µM)
Cc1cccc(OCc2ccccc2-c2nnc(-c3cc(C)cc(C)c3)o2)c1 | 11 | 12.5 (≈ 33.7 µM) | 11 | 12.5 (≈ 33.7 µM) | 11 | 12.5 (≈ 33.7 µM) | 11 | 12.5 (≈ 33.7 µM) | 11 | 12.5 (≈ 33.7 µM) | 11 | 12.5 (≈ 33.7 µM) | 16 | 6.25 (≈ 16.9 µM) | 11 | 12.5 (≈ 33.7 µM)
Cc1cccc(OCc2ccccc2-c2nn(CNc3cccc(C(F)(F)F)c3)c(=S)o2)c1 | 16 | 6.25 (≈ 13.3 µM) | 16 | 6.25 (≈ 13.3 µM) | 11 | 12.5 (≈ 26.5 µM) | 16 | 6.25 (≈ 13.3 µM) | 11 | 12.5 (≈ 26.5 µM) | 16 | 6.25 (≈ 13.3 µM) | 16 | 6.25 (≈ 13.3 µM) | 16 | 6.25 (≈ 13.3 µM)
Cc1ccc(OCc2ccccc2-c2nn(CNc3ccc(Cl)cc3C(=O)C(F)(F)F)c(=S)o2)cc1 | <10 | 25 (≈ 46.8 µM) | <10 | 25 (≈ 46.8 µM) | <10 | 25 (≈ 46.8 µM) | <10 | 25 (≈ 46.8 µM) | <10 | 25 (≈ 46.8 µM) | <10 | 25 (≈ 46.8 µM) | <10 | 25 (≈ 46.8 µM) | <10 | 25 (≈ 46.8 µM)
COc1cc(-c2nnc(-c3ccccc3COc3ccc(Cl)cc3)o2)cc(OC)c1OC | 16 | 6.25 (≈ 13.8 µM) | 16 | 6.25 (≈ 13.8 µM) | 16 | 6.25 (≈ 13.8 µM) | 16 | 6.25 (≈ 13.8 µM) | 16 | 6.25 (≈ 13.8 µM) | 16 | 6.25 (≈ 13.8 µM) | 16 | 6.25 (≈ 13.8 µM) | 16 | 6.25 (≈ 13.8 µM)
Cc1cccc(OCc2ccccc2-c2nnc(-c3cccc4ncccc34)o2)c1 | <10 | 25 (≈ 63.5 µM) | <10 | 25 (≈ 63.5 µM) | <10 | 25 (≈ 63.5 µM) | <10 | 25 (≈ 63.5 µM) | <10 | 25 (≈ 63.5 µM) | <10 | 25 (≈ 63.5 µM) | <10 | 25 (≈ 63.5 µM) | <10 | 25 (≈ 63.5 µM)
Cc1cccc(OCc2ccccc2-c2nnc(-c3ccccc3F)o2)c1 | 16 | 6.25 (≈ 17.3 µM) | 16 | 6.25 (≈ 17.3 µM) | 16 | 6.25 (≈ 17.3 µM) | 16 | 6.25 (≈ 17.3 µM) | 16 | 6.25 (≈ 17.3 µM) | 16 | 6.25 (≈ 17.3 µM) | 11 | 12.5 (≈ 34.7 µM) | 11 | 12.5 (≈ 34.7 µM)
Fc1ccccc1-c1nnc(-c2ccccc2COc2ccc(Cl)cc2)o1 | 16 | 6.25 (≈ 16.4 µM) | 16 | 6.25 (≈ 16.4 µM) | 16 | 6.25 (≈ 16.4 µM) | 16 | 6.25 (≈ 16.4 µM) | 16 | 6.25 (≈ 16.4 µM) | 16 | 6.25 (≈ 16.4 µM) | 16 | 6.25 (≈ 16.4 µM) | 16 | 6.25 (≈ 16.4 µM)
Cc1ccccc1OCc1ccccc1-c1nnc(-c2ccc(Cl)cc2)o1 | <10 | 25 (≈ 66.3 µM) | <10 | 25 (≈ 66.3 µM) | <10 | 25 (≈ 66.3 µM) | <10 | 25 (≈ 66.3 µM) | <10 | 25 (≈ 66.3 µM) | <10 | 25 (≈ 66.3 µM) | <10 | 25 (≈ 66.3 µM) | <10 | 25 (≈ 66.3 µM)
Cc1cc(C)cc(-c2nnc(-c3ccccc3COc3ccccc3C)o2)c1 | 11 | 12.5 (≈ 33.7 µM) | 11 | 12.5 (≈ 33.7 µM) | 11 | 12.5 (≈ 33.7 µM) | 11 | 12.5 (≈ 33.7 µM) | 11 | 12.5 (≈ 33.7 µM) | 11 | 12.5 (≈ 33.7 µM) | 16 | 6.25 (≈ 16.9 µM) | 11 | 12.5 (≈ 33.7 µM)
Cc1ccccc1OCc1ccccc1-c1nnc(-c2cccc3ncccc23)o1 | <10 | 25 (≈ 63.5 µM) | <10 | 25 (≈ 63.5 µM) | <10 | 25 (≈ 63.5 µM) | <10 | 25 (≈ 63.5 µM) | <10 | 25 (≈ 63.5 µM) | <10 | 25 (≈ 63.5 µM) | <10 | 25 (≈ 63.5 µM) | <10 | 25 (≈ 63.5 µM)
Cc1cccc(OCc2ccccc2-c2nn(CNc3ccc(Cl)cc3C(=O)C(F)(F)F)c(=S)o2)c1 | <10 | 25 (≈ 46.8 µM) | <10 | 25 (≈ 46.8 µM) | <10 | 25 (≈ 46.8 µM) | <10 | 25 (≈ 46.8 µM) | <10 | 25 (≈ 46.8 µM) | <10 | 25 (≈ 46.8 µM) | <10 | 25 (≈ 46.8 µM) | <10 | 25 (≈ 46.8 µM)
